Experimental data of several laboratories.
Compare with care: the assays were run in different laboratories.
RET: Proto-oncogene tyrosine-protein kinase receptor Ret (RET, Homo sapiens, UniProt P07949)
RET V804L: Proto-oncogene tyrosine-protein kinase receptor Ret (RET, Homo sapiens, UniProt P07949, V804L)
RET V804M: Proto-oncogene tyrosine-protein kinase receptor Ret (RET, Homo sapiens, UniProt P07949, V804M)

Compound | target | assay | conditions | measurement | result
O=C1Nc2ccc(Cl)cc2C1=Cc1cc(Cl)c(O)c(Cl)c1 | RET | cell-free assay | 0.5 µM | remaining signal | 80.4%
COc1cc(-c2cc(-c3ccc(N4CCNCC4)cc3)cnc2N)cc(OC)c1OC | RET V804L | enzyme activity, inhibitor | 1 µM | inhibition | 5%
Nc1ncnc2occ(-c3ccc(NC(=O)Nc4cc(C(F)(F)F)ccc4F)cc3)c12 | RET V804L | cell-free assay | 20 µM | remaining signal | 0%
COc1ccc(CN2C3CC2CN(c2ccc(-c4cc(OCC(C)(C)O)cn5ncc(C#N)c45)cn2)C3)cn1 | Proto-oncogene tyrosine-protein kinase receptor Ret (RET, Homo sapiens, UniProt P07949, L760A) | thermal stability, DSF | 10 µM | ΔTm | 8.7 °C
CCN(CC)CCNC(=O)c1c(C)[nH]c(/C=C2\C(=O)Nc3ccc(F)cc32)c1C | RET | cell-free assay | 0.5 µM | remaining signal | 3.43%
CCCOc1ccc(OC)c(F)c1C(=O)c1ccc(C(=O)N[C@@H]2CNC[C@H]2NC(=O)c2ccc3[nH]ncc3c2)cc1 | RET V804M | enzyme activity, inhibitor | 10 µM | remaining activity | 4%
Cc1cc(NC(=O)Nc2c(NC3CCCC3)c3ccccc3oc2=O)ccc1Br | RET | enzyme activity, inhibitor, radiometric | 10 µM | remaining activity | 67.7%
Cc1ccc(C(=O)NCc2ccsc2)cc1C#Cc1cn(C(C)C)c2ncnc(N)c12 | RET | enzyme activity, inhibitor | 1 µM | activity vs control | 4%
CCc1cccc(NC(=O)c2cc(-c3ccc(OC)c(S(N)(=O)=O)c3)[nH]n2)c1 | RET | enzyme activity, inhibitor, radiometric | 10 µM | remaining activity | 92.5%
CC/C(=N\NC(=O)NCc1cccc(O)c1)c1ccc(O)c(C)c1O | Proto-oncogene tyrosine-protein kinase receptor Ret (RET, Homo sapiens, UniProt P07949, Y791F) | enzyme activity, inhibitor | 0.1 µM | inhibition | 2.9%
O=C1NC(=O)c2cc(Nc3ccc(F)cc3)c(Nc3ccc(F)cc3)cc21 | RET | cell-free assay | 0.5 µM | remaining signal | 104%
COc1cc(NC(=O)Nc2ccccc2Br)cc2sc(NC(=O)c3ccccc3)nc12 | RET | enzyme activity, inhibitor, radiometric | 0.1 µM | remaining activity | 106%
Cc1ccc(NC(=O)c2ccc(C)c(C(F)(F)F)c2)cc1C#Cc1nn(C2CCC(O)CC2)c2ncnc(N)c12 (stereo not shown) | RET | cell-free assay | 10 µM | remaining signal | 2%
C[C@H](c1ccc(F)cc1)N(Cc1cccc(C(=O)O)c1)C(=O)c1cnc2ccccc2c1 | RET V804M | cell-free assay, competition with immobilised ligand | 1 µM | remaining binding | 100%
Cc1cc(NC(=O)c2cccc3cc(-c4cccc5[nH]nc(N)c45)ccc23)ccc1F | RET | enzyme activity, inhibitor | 0.1 µM | activity vs control | 37%
CCOC(=O)N1CCN(c2nc(Nc3ccc(C)cc3)c3nn[nH]c3n2)CC1 | RET | enzyme activity, inhibitor, radiometric | 0.1 µM | remaining activity | 128%
O=c1nc(-c2ccccn2)sc2ccccc12 | RET V804M | binding, competition with immobilised ligand | 1 µM | remaining binding | 100%

Compound | target | assay | conditions | measurement | result
CO[C@]1(C(=O)N[C@@H](C)c2ccc(-n3cc(F)cn3)nc2)CC[C@H](c2nc(C)cc(Nc3cc(C)[nH]n3)n2)CC1 | Proto-oncogene tyrosine-protein kinase receptor Ret (RET, Homo sapiens, UniProt P07949, K758M) | thermal stability, DSF | 10 µM | ΔTm | 14.2 °C
CNC(=O)c1cc(Oc2ccc(NC(=O)Nc3ccc(Cl)c(C(F)(F)F)c3)cc2)ccn1 | RET | cell-free assay | 0.5 µM | remaining signal | 1.78%
COc1cc(NC(=O)Nc2ccc(Br)cc2)cc2sc(NC(=O)c3ccccc3)nc12 | RET | enzyme activity, inhibitor, radiometric | 10 µM | remaining activity | 106%
CCCOc1ccc([C@H]2[C@H](C(=O)O)[C@@H](c3ccc4c(c3)OCO4)CN2CC(=O)Nc2c(CC)cccc2CC)cc1 | RET V804L | cell-free assay, competition with immobilised ligand | 1 µM | remaining binding | 93%
COc1cc2ncnc(Nc3ccc(Oc4ccccc4)c(C)c3C)c2cc1OC | RET | enzyme activity, inhibitor | 1 µM | inhibition | 17%
COc1ccc2c(c1)O[C@H](c1ccc(OC)c(OC)c1)C[C@@H]2NC(=O)C1(c2ccc3c(c2)OC(F)(F)O3)CC1 | RET V804M | cell-free assay, competition with immobilised ligand | 1 µM | remaining binding | 100%
C=CC(=O)Nc1cc(Nc2nccc(Nc3cc(Cl)c(F)cc3C(C)(C)O)n2)c(OC)cc1N1CC[C@@H](N(C)C)C1 | RET V804M | enzyme activity, inhibitor | 1 µM | inhibition | -6%
CC(C)(O)c1cncc(-c2nc3ccc(F)cc3n2C2CC2)c1 | RET | cell-free assay, competition with immobilised ligand | 1 µM | remaining binding | 100%
COc1cc2c(N3CCN(C(=O)Nc4ccc(OC(C)C)cc4)CC3)ncnc2cc1OCCCN1CCCCC1 | RET | cell-free assay | 0.5 µM | remaining signal | 91.5%
COc1cc(NC(=O)Nc2cc(OC)c3nc(NC(=O)c4ccccc4)sc3c2)cc(OC)c1 | RET | enzyme activity, inhibitor, radiometric | 10 µM | remaining activity | 101%
C[C@H](c1ccnc(Nc2nc3ccc(-c4cc(N(C)C)ncn4)cc3[nH]2)c1)N1CCN(C(=O)CC(F)(F)F)CC1 | RET V804L | cell-free assay, competition with immobilised ligand | 0.1 µM | remaining binding | 83%
Cc1ccc(NC(=O)Nc2ccc(Nc3cc(-n4ccnc4)nc(C)n3)cc2)c(C)c1 | RET | enzyme activity, inhibitor, radiometric | 10 µM | remaining activity | 68.1%
Cc1ccc(C(=O)Nc2ccc(CN3CCN(C)CC3)c(C(F)(F)F)c2)cc1C#Cc1cnc2cccnn12 | RET V804L | enzyme activity | 23.5 nM | remaining activity | 17%
CCCCN(CCCC)C(=O)CN1C[C@H](c2cc(OC)c3c(c2)OCO3)[C@@H](C(=O)O)[C@@H]1CC(C)(C)CCC | RET | cell-free assay, competition with immobilised ligand | 1 µM | remaining binding | 100%
Cc1ccc(Nc2nccc(N(C)c3ccc4c(C)n(C)nc4c3)n2)cc1S(N)(=O)=O | RET | cell-free assay | 0.5 µM | remaining signal | 25.7%
COCC(=O)Nc1cc(C(=O)NCc2ccc(C)c(F)c2)cc2ncn(CCc3ccccc3)c12 | RET | enzyme activity, inhibitor, radiometric | 0.1 µM | remaining activity | 133%
CC(=O)Nc1c(C(C)=O)c(=O)n(C)c2nc(-c3ccc(Cl)cc3Cl)c(-c3ccc(Cl)cc3)cc12 | RET V804L | cell-free assay, competition with immobilised ligand | 1 µM | remaining binding | 100%
